Data published in publication PMC5497803 (Cancer Science, 2017).

Assays:
[1] = system: phosphorylation of AKT and ERK in AML cells; experiment: Constitutive PI3K/AKT and ERK signaling in AML cells; assay type: cell-based, human; details: Kasumi‐1 and EOL‐1 cells, 1 μM, 3 h
In short: (§1)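 Cells in RPMI-1640/10% FBS treated with 1 μM test compound for 3 h, with no added stimulus. Whole-cell lysates separated by SDS-PAGE and transferred to PVDF. Probed for phospho-AKT (S473, T308), phospho-ERK1/2, phospho-S6 and phospho-P70S6K; ECL detection.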

MV4;11 cells [2] = experiment: Cell cycle analysis by flow cytometry; assay type: cell-based, human; details: MV4;11, 24 h, 1 μM; control 63.3%
MV4;11 cells [3] = experiment: Apoptosis, Annexin V staining and cleaved caspases/PARP; assay type: cell-based, human; details: MV4;11 (and RS4;11), 48 h
In short: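 MV4;11 and RS4;11 cells exposed to test compound at several concentrations for 48 h. Whole-cell lysates were resolved by SDS-PAGE, blotted onto PVDF and probed for PARP and caspase-3, -8 and -9 cleavage, with ECL detection.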

MV4;11 xenografts = experiment: MV4; assay type: in vivo, nude mice
MV4;11 cells [4] = experiment: Cell proliferation MTT assay; assay type: cell-based; details: Homo sapiens, MV4-11, 72 h, read-out: IC50 value, MV4;11
In short: (§2)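 Cells kept in RPMI-1640 with 10% FBS at 37°C, 5% CO2. In 96-well plates, cells exposed in triplicate to a range of test compound concentrations for 72 h at 37°C. Viability read by MTT conversion to coloured product. IC50 by curve fitting; mean ± SEM of three independent experiments.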

p110δ [5] = molecular target: T1, p110δ (Homo sapiens, UniProt O00329); experiment: PI3K isoform-specific cell-based assay, anti‐IgM–stimulated Raji cells; details: anti‐IgM 1 μg/mL 10 min, then 3 h drug
p110α [6] = molecular target: T2, p110α (Homo sapiens, UniProt P42336); experiment: biochemical
[7] = system: panel of other protein kinases; experiment: SelectScreen kinase profiling, whole panel; assay type: biochemical; details: 1000 nM
p110β [8] = molecular target: T3, p110β (Homo sapiens, UniProt P42338); experiment: PI3K isoform-specific cell-based assay, LPA-stimulated PC‐3 cells; details: LPA 10 μM, 3 h drug; compared with Raji cells
In short: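 PC-3 cells stimulated with LPA (10 μM) for 10 min, then exposed to test compound for a further 3 h. Cell lysates western blotted for AKT phosphorylation.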

[9] = previous study ref 38; cited from earlier work
p110δ [10] = molecular target: T1, p110δ; experiment: PI3K ELISA kinase assay, recombinant class I PI3K; assay type: biochemical
[11] = system: p110δ‐negative MM.1R cell line; experiment: Cell proliferation MTT assay; assay type: cell-based; details: 72 h
In short: as §2

p110α [12] = molecular target: T2, p110α; experiment: PI3K isoform-specific cell-based assay, SK‐BR‐3 cells; details: 3 h
In short: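 SK-BR-3 cells exposed to test compound for 3 h. Cell lysates western blotted with phospho-specific antibodies for AKT phosphorylation.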

[13] = Pharmacokinetic study in MV4; assay type: in vivo; details: single oral dose 60 mg/kg, MV4;11 tumor‐bearing mice
In short: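 MV4;11 tumour-bearing nude mice given a single oral 60 mg/kg dose or vehicle. Plasma and tumours collected at times from 0.5 to 24 h. Drug levels in plasma and tissue measured by HPLC/tandem MS; tumour extracts western blotted for phospho-AKT and phospho-ERK.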

RS4;11 xenografts = experiment: RS4; assay type: in vivo, nude mice
In short: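 Female Balb/cA nude mice, 5–6 weeks old, inoculated subcutaneously with 5–9 × 10^6 MV4;11 or RS4;11 cells and randomised at 100–300 mm3. Dosed orally with 30 or 60 mg/kg daily for 21 days, or vehicle (vehicle n = 12, treated n = 6). Tumour volume taken as (length × width²)/2; body weight and toxicity signs recorded. Tumours collected 3 h after last dose for western blot.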

p110β [14] = molecular target: T3, p110β; experiment: biochemical
[15] = system: phosphorylation of AKT or ERK in MM.1R cells; experiment: Constitutive PI3K/AKT and ERK signaling in MM.1R cells; assay type: cell-based; details: low expression of p110δ; 1 μM, 3 h
In short: as §1

p110γ = p110γ (Mus musculus, UniProt Q9JHG7); experiment: PI3K isoform-specific cell-based assay, C5a-stimulated RAW264.7 cells; details: C5a 50 ng/mL, 3 h drug; compared with Raji cells
[16] = system: peripheral blood mononuclear cells; experiment: Cytotoxicity against peripheral blood mononuclear cells; assay type: cell-based; details: 10 μM; data not shown

T1 sequence (O00329 whole entry, species assumed, canonical isoform): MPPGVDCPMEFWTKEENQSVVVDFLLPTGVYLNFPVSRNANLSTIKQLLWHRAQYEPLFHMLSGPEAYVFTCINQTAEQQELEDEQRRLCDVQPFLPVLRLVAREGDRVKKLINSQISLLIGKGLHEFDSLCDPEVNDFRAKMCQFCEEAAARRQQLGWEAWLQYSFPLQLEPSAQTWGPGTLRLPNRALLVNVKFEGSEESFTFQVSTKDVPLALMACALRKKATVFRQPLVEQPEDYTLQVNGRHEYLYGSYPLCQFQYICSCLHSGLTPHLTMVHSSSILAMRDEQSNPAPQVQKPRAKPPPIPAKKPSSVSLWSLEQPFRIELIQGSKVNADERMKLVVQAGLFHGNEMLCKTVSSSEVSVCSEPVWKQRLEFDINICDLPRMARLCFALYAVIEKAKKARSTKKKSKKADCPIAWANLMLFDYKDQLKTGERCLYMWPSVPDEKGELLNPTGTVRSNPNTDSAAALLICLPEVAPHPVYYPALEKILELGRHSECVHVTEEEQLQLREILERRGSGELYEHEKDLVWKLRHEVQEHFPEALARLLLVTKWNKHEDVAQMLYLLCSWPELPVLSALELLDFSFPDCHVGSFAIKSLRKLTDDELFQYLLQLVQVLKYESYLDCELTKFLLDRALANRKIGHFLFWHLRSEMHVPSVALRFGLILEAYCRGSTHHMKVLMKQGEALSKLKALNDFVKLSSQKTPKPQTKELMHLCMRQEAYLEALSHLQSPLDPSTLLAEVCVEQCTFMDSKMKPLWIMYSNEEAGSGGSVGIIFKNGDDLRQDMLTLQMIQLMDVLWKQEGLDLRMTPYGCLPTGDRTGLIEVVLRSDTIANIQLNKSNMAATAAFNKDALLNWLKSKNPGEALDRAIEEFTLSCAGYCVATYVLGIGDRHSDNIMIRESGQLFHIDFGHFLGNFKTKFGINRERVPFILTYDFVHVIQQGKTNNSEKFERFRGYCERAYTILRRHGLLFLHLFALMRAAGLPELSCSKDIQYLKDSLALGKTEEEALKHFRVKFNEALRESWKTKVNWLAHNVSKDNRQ
T1 sequence (P27986 whole entry partner, species assumed, canonical isoform): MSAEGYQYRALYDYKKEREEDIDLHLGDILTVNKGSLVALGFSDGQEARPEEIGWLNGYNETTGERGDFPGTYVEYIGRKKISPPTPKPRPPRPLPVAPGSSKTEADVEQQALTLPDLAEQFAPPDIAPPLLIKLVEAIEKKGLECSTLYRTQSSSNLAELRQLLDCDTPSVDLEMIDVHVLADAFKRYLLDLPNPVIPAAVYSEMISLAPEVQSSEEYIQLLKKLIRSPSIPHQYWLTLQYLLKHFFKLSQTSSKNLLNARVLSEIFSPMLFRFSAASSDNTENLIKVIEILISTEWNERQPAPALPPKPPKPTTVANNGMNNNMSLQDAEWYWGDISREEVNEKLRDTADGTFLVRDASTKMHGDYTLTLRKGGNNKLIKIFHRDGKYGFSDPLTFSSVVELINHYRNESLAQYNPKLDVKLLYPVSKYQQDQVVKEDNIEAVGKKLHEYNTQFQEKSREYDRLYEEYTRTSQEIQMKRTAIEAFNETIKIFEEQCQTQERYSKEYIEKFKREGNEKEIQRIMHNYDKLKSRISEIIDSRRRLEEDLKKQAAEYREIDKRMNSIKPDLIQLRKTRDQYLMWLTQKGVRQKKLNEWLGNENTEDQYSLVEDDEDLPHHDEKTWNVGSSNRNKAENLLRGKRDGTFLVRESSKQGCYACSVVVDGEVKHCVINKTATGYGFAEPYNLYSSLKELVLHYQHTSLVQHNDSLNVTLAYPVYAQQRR
T3 sequence (P42338 whole entry, species assumed, canonical isoform): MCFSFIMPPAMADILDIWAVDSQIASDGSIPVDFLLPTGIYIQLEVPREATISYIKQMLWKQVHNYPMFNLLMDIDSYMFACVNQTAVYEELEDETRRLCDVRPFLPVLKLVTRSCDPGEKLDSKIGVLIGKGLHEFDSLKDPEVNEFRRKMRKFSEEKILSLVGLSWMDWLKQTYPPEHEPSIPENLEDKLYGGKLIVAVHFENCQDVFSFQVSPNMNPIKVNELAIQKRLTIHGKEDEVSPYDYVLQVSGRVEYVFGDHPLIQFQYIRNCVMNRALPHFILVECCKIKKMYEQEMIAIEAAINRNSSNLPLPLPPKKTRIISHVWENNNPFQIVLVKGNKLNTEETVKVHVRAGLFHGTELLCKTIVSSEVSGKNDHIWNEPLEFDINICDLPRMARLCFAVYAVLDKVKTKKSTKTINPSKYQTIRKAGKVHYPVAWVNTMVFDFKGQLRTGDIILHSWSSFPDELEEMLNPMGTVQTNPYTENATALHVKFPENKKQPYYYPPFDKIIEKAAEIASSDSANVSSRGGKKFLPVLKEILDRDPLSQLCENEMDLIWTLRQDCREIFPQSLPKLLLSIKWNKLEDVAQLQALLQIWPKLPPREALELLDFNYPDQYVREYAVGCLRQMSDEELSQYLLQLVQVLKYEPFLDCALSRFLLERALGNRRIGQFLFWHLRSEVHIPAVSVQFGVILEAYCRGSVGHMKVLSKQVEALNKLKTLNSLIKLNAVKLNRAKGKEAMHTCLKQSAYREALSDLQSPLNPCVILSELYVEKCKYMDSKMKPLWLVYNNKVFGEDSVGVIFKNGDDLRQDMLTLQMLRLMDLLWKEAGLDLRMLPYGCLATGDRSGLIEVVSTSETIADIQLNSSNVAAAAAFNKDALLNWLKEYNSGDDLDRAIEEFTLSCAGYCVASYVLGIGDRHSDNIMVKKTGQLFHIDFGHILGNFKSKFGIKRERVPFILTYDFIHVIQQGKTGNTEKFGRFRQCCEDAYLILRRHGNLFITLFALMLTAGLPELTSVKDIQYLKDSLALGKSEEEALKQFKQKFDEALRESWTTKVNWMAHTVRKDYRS
T3 sequence (P27986 whole entry partner, species assumed, canonical isoform): as the sequence (P27986 whole entry partner, species assumed, canonical isoform) above
T2 sequence (P42336 whole entry, species assumed): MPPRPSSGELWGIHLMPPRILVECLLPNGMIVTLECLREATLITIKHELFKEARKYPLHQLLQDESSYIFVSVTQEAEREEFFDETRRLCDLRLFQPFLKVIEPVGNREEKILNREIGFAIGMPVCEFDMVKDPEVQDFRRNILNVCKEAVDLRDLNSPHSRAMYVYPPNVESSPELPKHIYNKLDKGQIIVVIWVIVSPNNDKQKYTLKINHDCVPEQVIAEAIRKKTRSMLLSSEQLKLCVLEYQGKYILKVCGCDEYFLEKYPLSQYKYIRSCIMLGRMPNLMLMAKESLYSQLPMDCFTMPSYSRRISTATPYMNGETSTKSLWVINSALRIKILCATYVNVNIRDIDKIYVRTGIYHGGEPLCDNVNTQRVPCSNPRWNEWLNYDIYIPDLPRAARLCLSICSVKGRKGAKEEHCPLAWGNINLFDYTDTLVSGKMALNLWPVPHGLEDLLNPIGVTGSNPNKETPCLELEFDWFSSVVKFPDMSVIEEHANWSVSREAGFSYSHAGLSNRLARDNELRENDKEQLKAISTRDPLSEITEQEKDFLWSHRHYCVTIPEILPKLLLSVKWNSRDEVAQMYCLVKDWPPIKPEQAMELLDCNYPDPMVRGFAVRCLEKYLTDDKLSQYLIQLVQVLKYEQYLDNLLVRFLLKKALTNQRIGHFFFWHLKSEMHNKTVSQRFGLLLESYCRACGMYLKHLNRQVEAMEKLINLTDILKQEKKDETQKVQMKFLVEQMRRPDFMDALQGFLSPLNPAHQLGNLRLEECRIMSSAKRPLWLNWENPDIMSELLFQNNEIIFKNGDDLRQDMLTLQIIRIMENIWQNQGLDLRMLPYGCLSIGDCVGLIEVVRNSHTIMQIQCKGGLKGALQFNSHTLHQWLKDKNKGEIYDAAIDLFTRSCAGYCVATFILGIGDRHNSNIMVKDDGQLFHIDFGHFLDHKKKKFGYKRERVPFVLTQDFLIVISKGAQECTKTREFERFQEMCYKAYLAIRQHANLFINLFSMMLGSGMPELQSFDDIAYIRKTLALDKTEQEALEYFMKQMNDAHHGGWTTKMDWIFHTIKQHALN
T2 sequence (P27986 whole entry partner, species assumed): as the sequence (P27986 whole entry partner, species assumed, canonical isoform) above
Sequence of p110γ (Q9JHG7 whole entry, canonical isoform): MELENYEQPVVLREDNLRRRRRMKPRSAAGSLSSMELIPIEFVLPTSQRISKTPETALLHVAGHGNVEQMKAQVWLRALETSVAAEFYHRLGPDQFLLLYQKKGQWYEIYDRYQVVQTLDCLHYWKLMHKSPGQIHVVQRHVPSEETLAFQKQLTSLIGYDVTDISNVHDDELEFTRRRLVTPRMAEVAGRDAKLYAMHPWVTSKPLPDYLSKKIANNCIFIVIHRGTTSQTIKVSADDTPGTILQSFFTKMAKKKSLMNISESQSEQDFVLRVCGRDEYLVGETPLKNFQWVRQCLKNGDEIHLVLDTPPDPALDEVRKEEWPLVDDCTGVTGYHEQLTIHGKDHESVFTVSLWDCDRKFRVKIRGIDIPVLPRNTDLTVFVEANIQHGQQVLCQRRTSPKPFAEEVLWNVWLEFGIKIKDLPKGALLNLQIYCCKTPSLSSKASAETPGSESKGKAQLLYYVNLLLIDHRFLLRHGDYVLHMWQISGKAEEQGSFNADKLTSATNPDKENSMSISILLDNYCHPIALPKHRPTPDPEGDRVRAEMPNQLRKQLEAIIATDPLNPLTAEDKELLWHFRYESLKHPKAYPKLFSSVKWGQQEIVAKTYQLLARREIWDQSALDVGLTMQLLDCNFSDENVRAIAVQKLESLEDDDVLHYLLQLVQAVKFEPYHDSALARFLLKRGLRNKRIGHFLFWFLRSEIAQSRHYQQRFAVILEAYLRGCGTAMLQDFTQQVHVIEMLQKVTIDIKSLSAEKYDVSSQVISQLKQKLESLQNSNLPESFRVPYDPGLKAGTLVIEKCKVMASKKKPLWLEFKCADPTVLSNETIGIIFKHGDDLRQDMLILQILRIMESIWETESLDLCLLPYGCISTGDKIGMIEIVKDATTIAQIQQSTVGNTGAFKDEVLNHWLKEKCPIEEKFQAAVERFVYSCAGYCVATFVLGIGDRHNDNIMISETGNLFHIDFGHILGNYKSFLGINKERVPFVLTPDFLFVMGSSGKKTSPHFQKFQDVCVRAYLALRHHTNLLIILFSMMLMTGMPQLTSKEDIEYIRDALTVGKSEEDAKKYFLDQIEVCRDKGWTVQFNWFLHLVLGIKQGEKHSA

SMILES: CC[C@H](Nc1ncnc2[nH]cnc12)c1nc2cccc(F)c2c(=O)n1-c1ccccc1 [CAL‐101, Idelalisib, reference compound]
- Phosphorylation of AKT and ERK in p110δ‐positive AML cells [1]: preferentially inhibited phosphorylation of AKT relative to ERK
- G1 phase cells (MV4;11 cells [2]): 70.7%
- Apoptosis induction (MV4;11 cells [3]): weaker induction of apoptosis
- Tumor growth inhibition (MV4;11 xenografts; MV4;11 xenografts, 90 mg/kg oral daily): 50%
- Tumor growth inhibition (MV4;11 xenografts; MV4;11 xenografts, 180 mg/kg oral daily): 61%
- IC50 (MV4;11 cells [4]): 2400 nM
- Phosphorylation of AKT, S6 and ERK in anti‐IgM–stimulated Raji cells (p110δ [5]): concentration‐dependent decrease

SMILES: c1cnc2ccc(Nc3nc(NC4CC4)c4nc[nH]c4n3)cc2c1 [Puquitinib]
- Phosphorylation of AKT and ERK in p110δ‐positive AML cells [1]: significantly inhibited
- IC50 (p110α [6]): 993 ± 320 nM
- Inhibitory activity against a panel of other protein kinases [7]: little or no inhibitory activity
- LPA‐stimulated phosphorylation of AKT in PC‐3 cells (p110β [8]): much weaker
- G1 phase cells (MV4;11 cells [2]): 83.0%
- Apoptosis induction (MV4;11 cells [3]): increased in a dose‐dependent manner
- Hyperglycemia [9]: no puquitinib‐related hyperglycemia
- IC50 (p110δ [10]): 3.3 ± 0.6 nM
- Cytotoxicity in p110δ‐negative MM.1R cell line [11]: minimal cytotoxicity
- p110α/AKT phosphorylation in SK‐BR‐3 cells (p110α [12]): No obvious inhibitory activity
- Levels of pAKT and pERK in tumor tissues (MV4;11 xenografts; MV4;11 and RS4;11 tumor models, 3 h after last dose): significantly decreased
- Tolerability (body weight loss, signs of toxicity) (MV4;11 xenografts; MV4;11 and RS4;11 xenograft studies, all groups): well tolerated
- Phosphorylation of AKT and ERK in tumor tissue after a single dose (MV4;11 xenografts; MV4;11 xenograft, single oral 60 mg/kg, 0.5 to 24 h): inhibited in a time‐dependent manner
- Tumor growth inhibition (MV4;11 xenografts; MV4;11 xenografts, 30 mg/kg oral daily for 21 days, final treatment day): 72%
- Complete tumor regression (MV4;11 xenografts; MV4;11 xenografts, 60 mg/kg oral daily): three of six
- Tumor growth inhibition (MV4;11 xenografts; MV4;11 xenografts, 60 mg/kg oral daily for 21 days, final treatment day): 103%
- Antitumor efficacy of combination versus single agents (MV4;11 xenografts; MV4;11 xenografts, 30 mg/kg puquitinib combined with 2 mg/kg daunorubicin, P < 0.01): significantly superior
- Tolerability of combination (MV4;11 xenografts; MV4;11 xenografts, puquitinib with daunorubicin or cytarabine): generally well tolerated
- Appearance in plasma and tumor tissue [13]: appeared rapidly
- Tumor growth inhibition (RS4;11 xenografts; 30 mg/kg oral daily for 21 days): 50%
- Tumor growth inhibition (RS4;11 xenografts; 60 mg/kg oral daily for 21 days): 69%
- IC50 (p110β [14]): 959 ± 367 nM
- Phosphorylation of AKT or ERK in MM.1R cells [15]: did not affect
- IC50 (MV4;11 cells [4]): 100 nM
- C5a‐stimulated phosphorylation of AKT in RAW 264.7 cells (p110γ): much weaker
- Phosphorylation of AKT, S6 and ERK in anti‐IgM–stimulated Raji cells (p110δ [5]): concentration‐dependent decrease
- Cytotoxicity against peripheral blood mononuclear cells [16]: no cytotoxicity
